Test results from ChEMBL document CHEMBL1122809, “Improved synthesis and antitumor activity of 2-bromo-2'-deoxyadenosine” (1984).

Legend:
[1] = test system: B16 melanoma (mouse); test: Antitumor activity was evaluated by measuring mean life span in tumor (B16 melanoma) inoculated mice at 11.3 mg/kg (qd3hx8),days 1,4,7,10
[2] = test system: B16 melanoma (mouse); test: Antitumor activity expressed percentage increase in life span was determined against inoculated B16 melanoma in mice by 11.3 mg/kg dosage of compound (qd3hx8), for days 1,4,7,10
[3] = test system: L1210; test: Antitumor activity expressed as life span was determined against inoculated L1210 leukemia cells (1*10e5) in mice by 11.3 mg/kg dosage of compound (qd (x 3), for days 1, 4, 7); assay type: functional, Mus musculus
Procedure, shortened: (§1)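 Female mice (~18 g, housed six per cage) received L1210 cells intraperitoneally on day 0. Drug was made fresh and injected at 0.01 mL/g; the stated dose is per injection. Controls received the same volume of 0.154 M NaCl. Survival was followed, with deaths assigned to tumour by necropsy or to drug toxicity by set criteria. Life span is given as mean ± SD.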

[4] = test system: L1210; test: Antitumor activity expressed as life span was determined against inoculated L1210 leukemia cells (1*10e6) in mice by 70 mg/kg dosage of compound (qd (x 3), for days 1- 7); assay type: functional, Mus musculus
Procedure, shortened: as §1

[5] = test system: L1210; test: Antitumor activity expressed as life span was determined against inoculated L1210 leukemia cells (1*10e6) in mice by 90 mg/kg dosage of compound (qd (x 3), for days 1- 7); assay type: functional, Mus musculus
Procedure, shortened: as §1

[6] = test system: L1210; test: Antitumor activity expressed as life span was determined against inoculated L1210 leukemia cells (1*10e5) in mice by 45 mg/kg dosage of compound (qd (x 3), for days 1, 4, 7); assay type: functional, Mus musculus
Procedure, shortened: as §1

[7] = test system: L1210; test: Antitumor activity expressed as life span was determined against inoculated L1210 leukemia cells (1*10e6) in mice by 30 mg/kg dosage of compound (qd (x 3), for days 1- 7); assay type: functional, Mus musculus
Procedure, shortened: as §1

[8] = test system: L1210; test: Antitumor activity expressed percentage increase in life span was determined against inoculated L1210 leukemia cells (1*10e6) in mice by 30 mg/kg dosage of compound (qd (x 3), for days 1- 7); assay type: functional; conditions: Mus musculus
Procedure, shortened: (§2)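 L1210 cells were given intraperitoneally to female mice (~18 g). Freshly prepared drug was injected at 0.01 mL/g, dose per injection, and saline-injected controls were run. The end point was duration of survival. ILS was calculated as percent increase in mean life span over controls. Mice surviving 60 days or more counted as long-term survivors, scored as 60 days.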

[9] = test system: L1210; test: Antitumor activity expressed as life span was determined against inoculated L1210 leukemia cells (1*10e5) in mice by 5.6 mg/kg dosage of compound (qd (x 3), for days 1, 4, 7); assay type: functional, Mus musculus
Procedure, shortened: as §1

[10] = test system: B16 melanoma (mouse); test: Antitumor activity was evaluated by measuring mean life span in tumor (B16 melanoma) inoculated mice at 22.5 mg/kg (qd3hx8),days 1,4,7,10,13,16
[11] = test system: L1210; test: Antitumor activity expressed percentage increase in life span was determined against inoculated L1210 leukemia cells (1*10e6) in mice by 90 mg/kg dosage of compound (qd (x 3), for days 1- 7); assay type: functional; conditions: Mus musculus
Procedure, shortened: (§3)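 Female mice of about 18 g (BDF1, DBA/2 or C57Bl/6 stocks used) were inoculated intraperitoneally with 1 × 10^6 L1210 cells. Freshly prepared drug was given once daily from about 24 h after inoculation at 0.01 mL/g, with the dose stated per injection. Controls received 0.154 M NaCl, and groups held 6 mice. %ILS was taken from mean survival, with mice alive at 60 days or more counted as 60 days.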

[12] = test system: B16 melanoma (mouse); test: Antitumor activity was evaluated by measuring mean life span in tumor (B16 melanoma) inoculated mice at 22.5 mg/kg (qd3hx8),days 1,4,7,10
[13] = test system: B16 melanoma (mouse); test: Antitumor activity expressed percentage increase in life span was determined against inoculated B16 melanoma in mice by 22.5 mg/kg dosage of compound (qd3hx8), for days 1,4,7,10,13,16
[14] = test system: L1210; test: Antitumor activity expressed percentage increase in life span was determined against inoculated L1210 leukemia cells (1*10e5) in mice by 5.6 mg/kg dosage of compound (qd (x 3), for days 1, 4, 7,10,13,16); assay type: functional; conditions: Mus musculus
Procedure, shortened: as §2

[15] = test system: L1210; test: Antitumor activity expressed percentage increase in life span was determined against inoculated L1210 leukemia cells (1*10e6) in mice by 110 mg/kg dosage of compound (qd (x 3), for days 1-7); assay type: functional; conditions: Mus musculus
Procedure, shortened: as §2

[16] = test system: L1210; test: Antitumor activity expressed percentage increase in life span was determined against inoculated L1210 leukemia cells (1*10e6) in mice by 70 mg/kg dosage of compound (qd (x 3), for days 1, 4, 7); assay type: functional; conditions: Mus musculus
Procedure, shortened: as §3

[17] = test system: L1210; test: Antitumor activity expressed as life span was determined against inoculated L1210 leukemia cells (1*10e5) in mice by 22.5 mg/kg dosage of compound (qd (x 3), for days 1,5,9); assay type: functional, Mus musculus
Procedure, shortened: as §1

[18] = test system: L1210; test: Antitumor activity expressed as life span was determined against inoculated L1210 leukemia cells (1*10e6) in mice by 5.6 mg/kg dosage of compound (qd (x 3), for days 1, 4, 7); assay type: functional, Mus musculus
Procedure, shortened: as §1

[19] = test system: L1210; test: Antitumor activity expressed percentage increase in life span was determined against inoculated L1210 leukemia cells (1*10e6) in mice by 11.3 mg/kg dosage of compound (qd (x 3), for days 1, 4, 7,10,13,16); assay type: functional; conditions: Mus musculus
Procedure, shortened: as §2

[20] = test system: L1210; test: Antitumor activity expressed percentage increase in life span was determined against inoculated L1210 leukemia cells (1*10e5) in mice by 11.3 mg/kg dosage of compound (qd (x 3), for days 1, 4, 7); assay type: functional; conditions: Mus musculus
Procedure, shortened: as §2

[21] = test system: L1210; test: Antitumor activity expressed percentage increase in life span was determined against inoculated L1210 leukemia cells (1*10e6) in mice by 22.5 mg/kg dosage of compound (qd (x 3), for days 1, 4, 7,10,13,16); assay type: functional; conditions: Mus musculus
Procedure, shortened: as §2

[22] = test system: L1210; test: Antitumor activity expressed percentage increase in life span was determined against inoculated L1210 leukemia cells (1*10e6) in mice by 11.3 mg/kg dosage of compound (qd (x 3), for days 1, 4, 7); assay type: functional; conditions: Mus musculus
Procedure, shortened: as §2

[23] = test system: L1210; test: Antitumor activity expressed as life span was determined against inoculated L1210 leukemia cells (1*10e5) in mice by 5.6 mg/kg dosage of compound (qd (x 3), for days 1,5,9); assay type: functional, Mus musculus
Procedure, shortened: as §1

[24] = test system: L1210; test: Antitumor activity expressed percentage increase in life span was determined against inoculated L1210 leukemia cells (1*10e5) in mice by 5.6 mg/kg dosage of compound (qd (x 3), for days 1,5,9); assay type: functional; conditions: Mus musculus
Procedure, shortened: as §2

[25] = test system: L1210; test: Antitumor activity expressed percentage increase in life span was determined against inoculated L1210 leukemia cells (1*10e5) in mice by 45 mg/kg dosage of compound (qd (x 3), for days 1, 4, 7); assay type: functional; conditions: Mus musculus
Procedure, shortened: as §2

Nc1nc(Br)nc2c1ncn2[C@H]1C[C@H](O)[C@@H](CO)O1
Life span [1]: 23.11 days | ILS at 11.3 mg/kg [2]: 66% | Life span [3]: 14.33 days | Life span [4]: 7 days | Life span [5]: 4.83 days | Life span [6]: 37.92 days | Life span [7]: 7.67 days | ILS at 30 mg/kg [8]: 21% | Life span [9]: 11.75 days | Life span [10]: 19.22 days | ILS at 90 mg/kg [11]: 0% | Life span [12]: 20.89 days | ILS at 22.5 mg/kg [13]: 10% | ILS at 5.6 mg/kg [14]: 45% | ILS at 110 mg/kg [15]: 0% | ILS at 70 mg/kg [16]: 3% | Life span [17]: 21.42 days | Life span [18]: 11.08 days | ILS at 11.3 mg/kg [19]: 86% | ILS at 11.3 mg/kg [20]: 95% | ILS at 22.5 mg/kg [21]: 127% | ILS at 11.3 mg/kg [22]: 104% | Life span [23]: 12.36 days | ILS at 5.6 mg/kg [24]: 59% | ILS at 45 mg/kg [25]: 417%
